Test results taken from ChEMBL document CHEMBL1149191, “Novel pyridazino[4,3-b]indoles with dual inhibitory activity against Mycobacterium tuberculosis and monoamine oxidase” (J Med Chem, 2004).
pIC50: −log10 of the molar value. In brackets after ≈: the same amount, converted by molar mass.

Legend:
[1] = tested on: Mycobacterium tuberculosis; assay: In vitro inhibition of Mycobacterium tuberculosis H37Rv, determined at 2 ug/mL; assay type: functional
How it was run: (§1)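 M. tuberculosis H37Rv (Pasteur) grown twice for 1 week each in Dubos broth at 37 °C, washed, then filtered to remove clumps. 25 × 10⁴ CFU per well in RPMI 1640 with 5 mM HEPES, 2 mM L-glutamine and 2% FBS. Compound added from DMSO stock; 5,6-[³H]-uracil added at 24 h, then 18 h at 37 °C.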

[2] = tested on: Mycobacterium tuberculosis; assay: In vitro inhibition of Mycobacterium tuberculosis H37Rv, determined at 0.2 ug/mL; assay type: functional; how it was run: as §1
[3] = tested on: Mycobacterium tuberculosis; assay: In vitro inhibition of Mycobacterium tuberculosis H37Rv, determined at 20 ug/mL; assay type: functional; how it was run: as §1
[4] = tested on: Mycobacterium tuberculosis; assay: Minimal inhibitory activity of compound against Mycobacterium tuberculosis H37Rv; assay type: functional
How it was run: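 Same H37Rv [³H]-uracil incorporation assay: compound at final 20, 2.0 and 0.2 μg/mL, 24 h, then 1 μCi 5,6-[³H]-uracil for 18 h at 37 °C, harvested on filters, scintillation counted, triplicate. MIC50 is the concentration giving 50% reduction in cpm versus drug-free plate at the same bacterial dilution.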

[5] = target: T1, Amine oxidase [flavin-containing] B (Rattus norvegicus, UniProt P19643); assay: Inhibition of Monoamine oxidase B from rat liver mitochondria
T1 sequence (P19643 whole entry): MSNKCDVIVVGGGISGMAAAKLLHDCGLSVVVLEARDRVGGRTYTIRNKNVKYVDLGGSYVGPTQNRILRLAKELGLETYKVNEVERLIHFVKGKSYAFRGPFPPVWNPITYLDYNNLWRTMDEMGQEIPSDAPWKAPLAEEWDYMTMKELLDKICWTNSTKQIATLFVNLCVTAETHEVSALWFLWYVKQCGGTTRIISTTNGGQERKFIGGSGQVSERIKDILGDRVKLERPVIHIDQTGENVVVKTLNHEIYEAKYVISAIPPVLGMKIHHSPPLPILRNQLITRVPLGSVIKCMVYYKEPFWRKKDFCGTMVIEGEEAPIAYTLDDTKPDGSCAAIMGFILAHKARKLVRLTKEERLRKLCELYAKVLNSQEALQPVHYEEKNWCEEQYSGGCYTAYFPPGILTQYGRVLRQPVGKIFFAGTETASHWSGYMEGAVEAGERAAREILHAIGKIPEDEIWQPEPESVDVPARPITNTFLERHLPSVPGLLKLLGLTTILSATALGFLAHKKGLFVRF
How it was run: (§2)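 Rat liver mitochondria from differential centrifugation, in 50 mM phosphate buffer pH 7.4. Preincubated with inhibitor (10⁻⁸–10⁻³ or 10⁻⁴ M) for 60 min at 37 °C. MAO-B activity measured radiometrically as ¹⁴C-aldehyde formed from 10 μM [¹⁴C]-phenylethylamine; IC50 reported.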

[6] = target: T2, Amine oxidase [flavin-containing] A (Rattus norvegicus, UniProt P21396); assay: Inhibition of Monoamine oxidase A from rat liver mitochondria
T2 sequence (P21396 whole entry): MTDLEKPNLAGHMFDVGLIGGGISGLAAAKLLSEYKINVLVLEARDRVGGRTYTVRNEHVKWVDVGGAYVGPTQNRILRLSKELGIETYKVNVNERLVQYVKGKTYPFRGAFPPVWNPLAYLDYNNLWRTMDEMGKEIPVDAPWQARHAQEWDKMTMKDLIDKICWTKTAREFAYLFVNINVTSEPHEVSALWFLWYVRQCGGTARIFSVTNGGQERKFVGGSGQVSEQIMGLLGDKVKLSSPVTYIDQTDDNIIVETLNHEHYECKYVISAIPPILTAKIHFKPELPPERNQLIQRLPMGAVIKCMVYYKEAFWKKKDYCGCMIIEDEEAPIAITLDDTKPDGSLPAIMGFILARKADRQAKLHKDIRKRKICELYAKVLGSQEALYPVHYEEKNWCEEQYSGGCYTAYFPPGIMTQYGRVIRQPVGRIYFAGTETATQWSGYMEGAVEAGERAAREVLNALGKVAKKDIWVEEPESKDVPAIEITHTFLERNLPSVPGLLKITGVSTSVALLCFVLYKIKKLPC
How it was run: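 Rat liver mitochondria from differential centrifugation, in 50 mM phosphate buffer pH 7.4. Preincubated with inhibitor (10⁻⁸–10⁻³ or 10⁻⁴ M) for 60 min at 37 °C. MAO-A activity measured radiometrically as ¹⁴C-aldehyde formed from 0.1 mM [¹⁴C]-5-hydroxytryptamine creatinine sulfate; IC50 reported.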

[7] = target: T1, Amine oxidase [flavin-containing] B; assay: Inhibitory activity against Monoamine oxidase B isolated from rat liver mitochondria using [14C]phenylethylamine; NI denotes no inhibition at 1000 uM; how it was run: as §2

SMILES	inhibition at 2 µg/mL [1] [%]	inhibition at 0.2 µg/mL [2] [%]	inhibition at 20 µg/mL [3] [%]	MIC50 [4] [µg/mL]	pIC50 [5]	pIC50 [6]	IC50 [7]
CC(C)c1ccc(-c2c(N)nnc3c4cc(Br)ccc4n(C)c23)cc1	0	0	60.7	17.1 (≈ 43.3 µM)			
Cn1c2ccccc2c2nnc(O)c(-c3ccccc3)c21			0				
CN(C)c1ccc(-c2c3nc4ccccc4c-3n[nH]c2N)cc1	10	5.2	66		~3.00	4.10	
COc1ccc(-c2c3nc4ccccc4c-3n[nH]c2N)cc1	0	0	30.2	14.9 (≈ 51.2 µM)			
Nc1[nH]nc2c3ccccc3nc-2c1-c1ccccc1F	0	0	40.3			3.20	No inhibition
Cn1c2ccccc2c2nnc(N)c(-c3cccc(Br)c3)c21	0	0	60.1		4.00	4.20	
Cn1c2ccccc2c2nnc(NC=O)c(-c3ccccc3)c21			0				
CCn1c2ccccc2c2nnc(N)c(-c3ccc(C(C)C)cc3)c21	10.5	0	94.3	10.5 (≈ 31.7 µM)	4.80	4.00	
Cn1c2ccccc2c2nnc(N)c(-c3ccccc3Cl)c21	0	0	3.1		~3.00	~3.00	
CC(C)c1ccc(-c2c(N)nnc3c4ccccc4n(C)c23)cc1	63.6	21.3	88	1.42 (≈ 4.49 µM)	3.50	4.85	
Cc1ccc(-c2c(N)nnc3c4ccccc4n(C)c23)cc1	0	0	62.3				
Nc1[nH]nc2c3ccccc3nc-2c1-c1cccc(Br)c1	0	0	32				
Cc1ccc2c(c1)c1nnc(N)c(-c3ccc(C(C)C)cc3)c1n2C	0	0	40.5				
CC(=O)N(C(C)=O)c1nnc2c3ccccc3n(C)c2c1-c1ccccc1			0				
Cc1ccc(-c2c3nc4ccccc4c-3n[nH]c2N)cc1	0	0	40.5	16.5 (≈ 60.1 µM)	3.80	4.50	
Nc1nnc2c3ccccc3n(Cc3ccccc3)c2c1-c1ccccc1Cl	0	0	50.8		4.45	4.75	

SMILES	inhibition at 2 µg/mL [1] [%]	inhibition at 0.2 µg/mL [2] [%]	inhibition at 20 µg/mL [3] [%]	MIC50 [4] [µg/mL]	pIC50 [5]	pIC50 [6]	IC50 [7]
Cn1c2ccc(Br)cc2c2nnc(N)c(-c3ccccc3)c21	0	0	54.2				
CC(C)c1ccc(-c2c(O)nnc3c4ccccc4n(C)c23)cc1			0				
CO[C@H]1/C=C/O[C@@]2(C)Oc3c(C)c(O)c4c(O)c(c(/C=N/N5CCN(C)CC5)c(O)c4c3C2=O)NC(=O)/C(C)=C\C=C\[C@H](C)[C@H](O)[C@@H](C)[C@@H](O)[C@@H](C)[C@H](OC(C)=O)[C@@H]1C [RIFAMPIN]	91.7	54.8	94.3	0.1 (≈ 0.122 µM)			
Nc1[nH]nc2c3cc(Br)ccc3nc-2c1-c1ccccc1	44.3	9.2	91.4	4.17 (≈ 12.3 µM)	4.60	4.20	
CC(C)c1ccc(-c2c(N3C(=O)c4ccccc4C3=O)nnc3c4ccccc4n(C)c23)cc1			0				
CC(C)c1ccc(-c2c3nc4ccc(Br)cc4c-3n[nH]c2N)cc1	56.3	7.1	88.5	1.77 (≈ 4.64 µM)	4.10	4.20	
CC(C)c1ccc(-c2c(N)nnc3c4ccccc4n(CCN(C)C)c23)cc1	0	0	20.4			3.00	No inhibition
Nc1[nH]nc2c3ccccc3nc-2c1-c1ccccc1Cl	0	0	35			3.50	No inhibition
NNC(=O)c1ccncc1 [ISONIAZID]	59.1	49.7	68.7	0.25 (≈ 1.82 µM)			
CCCn1c2ccccc2c2nnc(N)c(-c3ccc(C(C)C)cc3)c21	0	0	20				
Nc1nnc2c3ccccc3n(Cc3ccccc3)c2c1-c1ccccc1	0	0	20.7				
CCn1c2ccccc2c2nnc(N)c(-c3ccccc3Cl)c21	0	0	15.9		~3.00	~3.00	
Oc1[nH]nc2c3ccccc3nc-2c1-c1ccccc1			0				
CC(C)c1ccc(-c2c3nc4ccccc4c-3n[nH]c2N)cc1	32.9	8.7	61.9	12.6 (≈ 41.8 µM)	< 3.00	< 3.00	
Cn1c2ccccc2c2nnc(N)c(-c3ccccc3)c21	25.5	2.3	40.2		~3.00	4.55	
